# Screens: PubChem BioAssay, Sanford-Burnham Center for Chemical Genomics
# LMPTP inh: blocks human LMPTP phosphatase | actives 0.22% (n = 360,000) | recombinant LMPTP-A, OMFP fluorogenic substrate, fluorescence intensity | inhibition, % at 20 µM | P24666;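 active = compounds that cut the enzyme signal by at least half of the control window in the single-dose screen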;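 note: plate controls were DMSO wells with enzyme plus substrate for no effect and substrate without enzyme for full effect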
#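 Test system – LMPTP-A phosphatase enzyme · Quantity – 0.625 nM LMPTP-A final · Reagent – OMFP substrate, 400 µM final · Dosing – one test concentration per compound, 20 µM, with 3% DMSO overall · Timing – 50 min enzyme reaction at room temperature, protected from light · Detection – fluorescence intensity · Controls – substrate-only low control, DMSO enzyme-plus-substrate high control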
# SUMO1 PPI mod: alters human SUMO1 binding to SIM partners; actives 0.33% (n = 360,000); inhibition, % at 20 µM; P63165; SUMO1 binding to a labelled peptide, TR-FRET, 1 h; in the data active = inhibition above about 37%
# Scp-1 inhibitor: inhibitors of human Scp-1 phosphatase; Q9GZU7; Recombinant Scp1, phosphopeptide, malachite green phosphate absorbance; inhibition, % at 20 µM; actives 0.88% (n = 340,000); AID 493091;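 active = inhibition above about 50% at 20 µM, limit read from the data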;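 note: plate controls were DMSO wells with enzyme for no effect and wells lacking enzyme for full effect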
#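 Material – SCP-1 phosphatase catalytic domain, residues 76-261 · Buffer or medium – Acidic Tris acetate buffer with magnesium and detergent · Also added – Phospho 17-mer peptide substrate · Compound – single 20 µM dose, 1% DMSO · Times – 45 min room-temperature reaction, 5 min colour, 30 min stabiliser · Technique – Phosphate-binding colour reagent, absorbance read at 630 nm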
# STEP inh: blocks human striatal-enriched tyrosine phosphatase; P54829; recombinant STEP, OMFP fluorogenic substrate, fluorescence; inhibition, % at 20 µM; actives 0.25% (n = 360,000); AID 588621;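 active = inhibition at 20 µM, scaled per plate between control wells, above about 37%, limit read from the data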;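 note: 0% = DMSO with enzyme and substrate and 100% = substrate only without enzyme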
# Target sequence (P54829 whole entry, looked up): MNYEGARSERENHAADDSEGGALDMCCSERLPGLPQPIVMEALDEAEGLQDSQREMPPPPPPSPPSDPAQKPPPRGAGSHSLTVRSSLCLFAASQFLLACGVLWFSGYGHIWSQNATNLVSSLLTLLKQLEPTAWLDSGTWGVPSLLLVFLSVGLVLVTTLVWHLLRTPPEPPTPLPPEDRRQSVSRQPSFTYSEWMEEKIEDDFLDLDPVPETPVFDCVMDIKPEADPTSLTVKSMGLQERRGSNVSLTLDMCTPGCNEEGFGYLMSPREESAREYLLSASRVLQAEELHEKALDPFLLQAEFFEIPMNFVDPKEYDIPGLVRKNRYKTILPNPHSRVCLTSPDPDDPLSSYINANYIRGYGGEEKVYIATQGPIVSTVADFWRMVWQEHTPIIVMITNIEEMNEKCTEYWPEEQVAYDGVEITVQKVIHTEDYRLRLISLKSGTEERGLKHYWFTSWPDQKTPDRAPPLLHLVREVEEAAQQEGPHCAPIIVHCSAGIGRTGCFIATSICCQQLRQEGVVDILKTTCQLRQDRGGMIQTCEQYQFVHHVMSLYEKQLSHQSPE
#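 Measure: Control-normalized % inhibition with plate pattern correction | Test system: STEP phosphatase, cell-free reaction | Medium: pH 6.0 Bis-Tris with DTT and Tween 20 | Technique: Fluorescence, 480/540 nm | Times: Reaction 20 min, ambient temperature | Doses: Single compound dose of 20 µM, 1% DMSO final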
# DNMT1 inh: inhibitors of human DNMT1 | P26358 | DNMT1 molecular beacon, Hinp1I cleavage, fluorescence | inhibition (reported as % activation of signal), % at 10 µM | actives 0.83% (n = 360,000); in the data active = inhibition above about 50%
# Scp-1 conf: confirmation of human Scp-1 phosphatase inhibitors; recombinant SCP-1 catalytic domain, phosphate release, malachite green absorbance; shares compounds with Scp-1 inhibitor; actives 61% (n = 2,500); inhibition, % at 20 µM;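 note: plate controls were DMSO with enzyme for no effect and buffer wells lacking enzyme for full effect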
# MG interference: counter-screen for Scp-1 inhibitors: colorimetric interference; shares compounds with Scp-1 inhibitor; Colorimetric interference counterscreen, malachite green absorbance 630 nm; apparent inhibition (interference), % at 20 µM; 2,500 tested, under 10 active; AID 540313;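 note: compounds added after enzyme reaction finished so only phosphate colour detection is probed; plate controls were DMSO wells with completed Scp-1 reaction for no effect and substrate wells lacking enzyme for full effect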
# Scp1 DSF: validation of human Scp-1 inhibitors by thermal shift binding; shares compounds with Scp-1 inhibitor; Recombinant SCP1, Sypro Orange thermal shift Tm; thermal shift relative to vanadate control, % at 40 µM; actives 25% (n = 1,500); AID 540329;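 active = substances whose mean melting-temperature shift, as a percentage of the reference inhibitor's shift, reaches about 5.3%, limit read from the data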;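 note: 0% = Tm of DMSO wells and 100% = Tm with sodium orthovanadate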
# DNMT1 inh conf: confirmation of human DNMT1 inhibitors; inhibition, % at 10 µM; actives 8% (n = 2,300); shares compounds with DNMT1 inh; DNMT1 molecular beacon HinP1I cleavage, fluorescence;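 active = average inhibition of at least 30% in the single-concentration confirmation test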
# Beacon interf: beacon fluorescence artifact counter-screen; shares compounds with DNMT1 inh; DNMT1 molecular beacon spectral interference counterscreen, fluorescence 485/520; activation (fluorescence interference), % at 10 µM; actives 1% (n = 2,300);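 active = activation of at least 30% at 10 µM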;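 note: DNMT1 catalytic domain with a HinP1I cleavage step and a FAM/dabcyl DNA beacon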
# STEP conf: STEP (human) phosphatase inhibition, single concentration confirmation | inhibition, % at 20 µM | recombinant STEP, OMFP fluorogenic substrate, fluorescence | shares compounds with STEP inh | actives 32% (n = 520); call rule not given here;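 note: 0% = enzyme with substrate plus DMSO and 100% = substrate without enzyme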
# Numbers without * were called inactive; / = no result given. Sampled rows, rich in hits. Any-hit rate of the full collection: about 1.7%.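 Rule for the calls, unless noted: active = inhibition of at least 30% at 20 µM; inactive = the rest.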
SMILES,LMPTP inh,SUMO1 PPI mod,Scp-1 inhibitor,STEP inh,DNMT1 inh,Scp-1 conf,MG interference,Scp1 DSF,DNMT1 inh conf,Beacon interf,STEP conf
Cc1ccc(-n2c(C)nc3oc4ccccc4c(=O)c3c2=O)cc1,60.9*,24.8,68.4*,49.0*,99.4*,60.7*,-9.5,4.8,6.5,-1.8,84.7*
CC1=CC(C)C(C(=O)O)C(C(=O)O)C1 (centres undefined),-1.1,-1.6,-4.1,0.7,0.3,/,/,/,/,/,/
CCOC(=O)C1(C)CCCN(C(=O)c2ccc(C)c(F)c2)C1 (centres undefined),-1.0,-5.4,/,-2.3,8.4,/,/,/,/,/,/
O=C(NNC(=O)c1cc(-c2ccco2)nc2ccccc12)c1ccccc1,-0.1,-9.4,-0.7,-2.6,23.9,/,/,/,/,/,/
Cc1ccc(S(=O)c2ccc([N+](=O)[O-])c3nonc23)cc1 (centres undefined),8.0,24.3,/,5.1,29.9,/,/,/,/,/,/
Cc1ccc(CSc2nnc(SCC(=O)N/N=C/C=C/c3ccccc3[N+](=O)[O-])s2)cc1,1.2,-3.8,-5.3,4.2,-0.8,/,/,/,/,/,/
CC(=O)Nc1ccc(S(=O)(=O)N2CCN(C(=O)C3COc4ccccc4O3)CC2)cc1 (centres undefined),-0.4,-1.8,-6.7,-0.9,-0.4,/,/,/,/,/,/
Cc1cc(=O)oc2cc(NC(=O)c3cccc(F)c3)ccc12,29.6,13.2,62.8*,91.4*,58.3*,35.4*,-17.0,-28.2,0.3,-0.3,14.8
CCOC(=O)CN1C(=O)S/C(=C/c2ccc(OCc3ccc(C(=O)O)cc3)cc2)C1=O,27.0,-18.5,93.2*,77.5*,-0.2,66.7*,-1.9,-14.2,/,/,49.6*
O=C1CCCN1CCCNC(=S)Nc1cccc2ccccc12,2.3,-1.1,5.2,54.7*,-11.3,-16.3,-18.4,/,/,/,6.3
COc1ccc2cc3c(N)nn(C(=O)c4cccc([N+](=O)[O-])c4)c3nc2c1,66.0*,52.7*,98.1*,97.9*,76.9*,79.5*,-9.8,-12.0,3.6,-6.7,-0.7
O=C(N/N=C/c1ccccn1)c1cc(-c2cccc3ccccc23)n[nH]1,1.4,-10.2,-3.4,-1.0,-6.1,/,/,/,/,/,/
COc1ccc2cc(C(=O)Nc3ccc(Cl)cc3)sc(=O)c2c1OC,0.5,-2.2,92.1*,59.3*,57.0*,65.1*,-13.1,-8.7,14.4,0.2,26.6
Cc1ccc(NC(=O)CN2C(=O)S/C(=C\c3cccn3-c3cccc(C(=O)O)c3)C2=O)cc1C,45.8,-4.3,78.7*,41.5*,30.5,80.2*,-7.1,11.3*,/,/,3.0
CCc1ccc(NC(=O)CS(=O)CC(=O)Nc2ccc(N3CCOCC3)cc2)cc1 (centres undefined),62.6*,25.0,79.2*,72.0*,44.8,87.7*,-13.6,-10.2,/,/,6.1
O=C(COc1ccc([N+](=O)[O-])cc1)Nc1nnc(-c2cccnc2)s1,47.2,4.4,75.5*,65.5*,20.2,76.4*,-4.6,6.9*,/,/,75.4*
C=CCN(CC=C)Cc1cc(=O)oc2cc(C)c(Cl)cc12,1.6,-2.2,/,7.4,6.1,/,/,/,/,/,/
